Publication PMC7867784 (Translational Lung Cancer Research, 2021)

System: Japanese patients with RET-rearranged NSCLC
Experiment: ALL-RET phase 1/2 trial: safety
Assay type: in vivo, human
Outline: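 Adverse events were graded by NCI CTCAE v4.0, with causal relation to treatment recorded separately. Dose finding used a 3+3 de-escalation design with 3–6 patients per cohort. DLT was evaluated over the first 21-day cycle and defined as grade ≥4 thrombopenia, grade ≥3 febrile neutropenia, grade ≥4 neutropenia lasting ≥4 days, or grade ≥3 non-hematologic toxicity, with specified exceptions. Follow-up ran until January 2019.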

[1] = 600 mg BID (N=6), dose limiting toxicity
[2] = Japanese patients with RET-rearranged NSCLC

## CCc1cc2c(cc1N1CCC(N3CCOCC3)CC1)C(C)(C)c1[nH]c3cc(C#N)ccc3c1C2=O [alectinib]
600 mg BID (N=6)
  Constipation, any grade, number [causally related]: 4 [4]
  Constipation, any grade, percent: 66.7%
  Constipation, grade 1–2, number (total): 4 [4]
  Constipation, grade 1–2, number [causally related]: 4 [4]
  Constipation, grade 3, number: 0
  Constipation, grade 4, number: 0
  Creatine phosphokinase increase, any grade, number (total): 2 [2]
  Creatine phosphokinase increase, any grade, number [causally related]: 2 [2]
  Creatine phosphokinase increase, any grade, percent: 33.3%
  Creatine phosphokinase increase, grade 1–2, number (total): 1[1]
  Creatine phosphokinase increase, grade 1–2, number [causally related]: 1[1]
  Creatine phosphokinase increase, grade 4, number: 0
  Creatinine increase, any grade, number (total): 2 [2]
  Creatinine increase, any grade, number [causally related]: 2 [2]
  Creatinine increase, any grade, percent: 33.3%
  Creatinine increase, grade 1–2, number (total): 2[2]
  Creatinine increase, grade 1–2, number [causally related]: 2[2]
  Creatinine increase, grade 3, number: 0
  Creatinine increase, grade 4, number: 0
  Dysgeusia, any grade, number (total): 2 [2]
  Dysgeusia, any grade, number [causally related]: 2 [2]
  Dysgeusia, any grade, percent: 33.3%
  Dysgeusia, grade 1–2, number (total): 2 [2]
  Dysgeusia, grade 1–2, number [causally related]: 2 [2]
  Dysgeusia, grade 3, number: 0
  Dysgeusia, grade 4, number: 0
  Erythema multiforme, any grade, number (total): 1 [1]
  Erythema multiforme, any grade, number [causally related]: 1 [1]
  Erythema multiforme, any grade, percent: 16.7%
  Erythema multiforme, grade 1–2, number: 0
  Erythema multiforme, grade 4, number: 0
  Hepatic function abnormal, any grade, number (total): 2 [2]
  Hepatic function abnormal, any grade, number [causally related]: 2 [2]
  Hepatic function abnormal, any grade, percent: 33.3%
  Hepatic function abnormal, grade 1–2, number (total): 1 [1]
  Hepatic function abnormal, grade 1–2, number [causally related]: 1 [1]
  Hepatic function abnormal, grade 4, number: 0
  Lymphocyte decrease, any grade, number (total): 1 [1]
  Lymphocyte decrease, any grade, number [causally related]: 1 [1]
  Lymphocyte decrease, any grade, percent: 16.7%
  Lymphocyte decrease, grade 1–2, number: 0
  Lymphocyte decrease, grade 3, number: 0
  Lymphocyte decrease, grade 4, number (total): 1 [1]
  Lymphocyte decrease, grade 4, number [causally related]: 1 [1]
  Myalgia, any grade, number (total): 3 [3]
  Myalgia, any grade, number [causally related]: 3 [3]
  Myalgia, any grade, percent: 50.0%
  Myalgia, grade 1–2, number (total): 3 [3]
  Myalgia, grade 1–2, number [causally related]: 3 [3]
  Myalgia, grade 3, number: 0
  Myalgia, grade 4, number: 0
  Oedema peripheral, any grade, number (total): 2 [2]
  Oedema peripheral, any grade, number [causally related]: 2 [2]
  Oedema peripheral, any grade, percent: 33.3%
  Oedema peripheral, grade 1–2, number (total): 2 [2]
  Oedema peripheral, grade 1–2, number [causally related]: 2 [2]
  Oedema peripheral, grade 3, number: 0
  Oedema peripheral, grade 4, number: 0
  Rash, any grade, number (total): 1 [1]
  Rash, any grade, number [causally related]: 1 [1]
  Rash, any grade, percent: 16.7%
  Rash, grade 1–2, number: 0
  Rash, grade 4, number: 0
  Thromboembolic event, any grade, number (total): 1 [1]
  Thromboembolic event, any grade, number [causally related]: 1 [1]
  Thromboembolic event, any grade, percent: 16.7%
  Thromboembolic event, grade 1–2, number: 0
  Thromboembolic event, grade 4, number: 0
[1]
  Creatine phosphokinase increase, grade 3, number (total): 1[1]*
  Creatine phosphokinase increase, grade 3, number [causally related]: 1[1]*
  Erythema multiforme, grade 3, number (total): 1 [1]*
  Erythema multiforme, grade 3, number [causally related]: 1 [1]*
  Hepatic function abnormal, grade 3, number (total): 1 [1]*
  Hepatic function abnormal, grade 3, number [causally related]: 1 [1]*
  Rash, grade 3, number (total): 1 [1]*
  Rash, grade 3, number [causally related]: 1 [1]*
  Thromboembolic event, grade 3, number (total): 1 [1]*
  Thromboembolic event, grade 3, number [causally related]: 1 [1]*
600 mg BID, out of 6 patients
  patients whose treatment was discontinued due to DLTs: 2
[2]
  MTD (maximum tolerated dose): 450 mg BID
  recommended dose (RD) for phase 2: 450 mg BID
Cohort 1, 600 mg BID
  DLTs observed in case S1-3: grade 3 rash and hepatic function abnormal
  DLTs observed in case S1-4: grade 3 erythema multiforme and thromboembolic event
Phase 1 cohort 1, 600 mg BID, 6 patients
  number of dose-limiting toxicities (DLTs): 5
Phase 1 cohort 1, 600 mg BID, of 6 patients
  patients with DLTs: 3
Phase 1 cohort 2, 450 mg BID, 3 patients
  DLTs: no DLTs
Phase 2, 450 mg BID
  grade 3 adverse events including pneumonitis: 4%
